Results collected from several papers.
Lines come from different studies, so protocols differ.
Observed: cell growth or viability

With `Cc1ncsc1-c1ccc([C@H](CC(=O)NCCCCCCCCNC(=O)c2nc(N3CCc4cccc(C(=O)Nc5nc6ccccc6s5)c4C3)ccc2-c2cnn(CC34CC5CC(CC(C5)C3)C4)c2C)NC(=O)[C@@H]2C[C@@H](O)CN2C(=O)[C@@H](NC(=O)C2(C#N)CC2)C(C)(C)C)cc1` the IC50 was 0.313 µM (MOLT-4; MTS; 48 h).
With `CN(C)C(=O)c1cc2cnc(Nc3ccc(-c4ccc5c(=O)cc(N6CCOCC6)oc5c4)cc3)nc2n1C1CCCC1` the IC50 was 0.21 µM (NGP; ATP luminescence; 72 h).
The IC50 of `N/C(=N\O)c1ccc(-c2cc(CNc3cccc4cccnc34)on2)cc1` is reported as 15.6 µM (LN-229; MTS; 72 h).
The IC50 of `Cc1nc2c(n1CCCN1CCCCC1)C(=O)c1ccccc1C2=O` is reported as 14.7 µM (MIA PaCa-2; MTT).
For `Nc1ccccc1NC(=O)c1ccc(Cn2cnc3c(Nc4ccc(Cl)cc4)ncnc32)cc1`, the IC50 was 0.49 µM (MOLT-4; MTT; 72 h).
`Cc1ncsc1-c1ccc([C@H](CC(=O)NCCCCCNC(=O)c2nc(N3CCc4cccc(C(=O)Nc5nc6ccccc6s5)c4C3)ccc2-c2cnn(CC34CC5CC(CC(C5)C3)C4)c2C)NC(=O)[C@@H]2C[C@@H](O)CN2C(=O)[C@@H](NC(=O)C2(C#N)CC2)C(C)(C)C)cc1` gave an IC50 of 0.0938 µM (MOLT-4; MTS; 48 h).
The IC50 of `CC(=NNC(=O)c1cc(-c2ccccc2)n(-c2ccc(S(N)(=O)=O)cc2)n1)c1ccc(Br)cc1` is reported as 31.5 µM (PaCa-2; fluorescence; 48 h).
`Nc1ccccc1NC(=O)c1ccc(Cn2cnc3c(Nc4ccc(Br)cc4F)ncnc32)cc1` gave an IC50 of 0.45 µM (MOLT-4; MTT; 72 h).
The IC50 of `NS(=O)(=O)c1ccc(-n2nc(-c3nnc(CCl)o3)cc2-c2ccccc2)cc1` is reported as 26.3 µM (PaCa-2; fluorescence; 48 h).
The IC50 of `Cc1c(-c2ccc(N3CCc4cccc(C(=O)Nc5nc6ccccc6s5)c4C3)nc2C(=O)NCCCCCCCCNc2cccc3c2C(=O)N(C2CCC(=O)NC2=O)C3=O)cnn1CC12CC3CC(CC(C3)C1)C2` (stereo not shown) is reported as greater than 2 µM (MOLT-4; MTS; 48 h).
For `COc1cc([C@@H]2c3cc4c(cc3[C@@H](O[C@@H]3O[C@@H]5CO[C@@H](C)O[C@H]5[C@H](O)[C@H]3O)[C@H]3COC(=O)[C@H]23)OCO4)cc(OC)c1O`, the IC50 was 0.02 µM (LN-229; MTS; 72 h).
For `O=C(CSc1nc2ccccc2s1)N/N=C/c1ccc(OCC(=O)Nc2cccc([N+](=O)[O-])c2)cc1`, the IC50 was 15.3 µM (MOLT-4; MTS; 72 h).
With `Cc1c(-c2ccc(N3CCc4cccc(C(=O)Nc5nc6ccccc6s5)c4C3)nc2C(=O)NCCOCCNc2cccc3c2C(=O)N(C2CCC(=O)NC2=O)C3=O)cnn1CC12CC3CC(CC(C3)C1)C2` (stereo not shown) the IC50 was 0.0214 µM (MOLT-4; MTS; 48 h).
`O=C(CSc1nc2ccccc2s1)N/N=C/c1ccc(OCC(=O)Nc2ccc([N+](=O)[O-])cc2)cc1` gave an IC50 of greater than 100 µM (MOLT-4; MTS; 72 h).
The IC50 of `CCn1cc(/C=C(\C#N)C(=O)c2c[nH]c3ccccc23)c2ccccc21` is reported as greater than 40 µM (MIA PaCa-2; MTT; 48 h).
`FC(F)(F)c1cc(OCc2cc(-c3ccccc3)no2)c2ccccc2n1` gave an IC50 of 32.1 µM (LN-229; MTS; 72 h).
`CC(C)C(=O)Nc1ccc([N+](=O)[O-])c(C(F)(F)F)c1` gave an IC50 of 99.9 µM (LNCaP; MTS; 48 h).
`Cc1c(-c2ccc(N3CCc4cccc(C(=O)Nc5nc6ccccc6s5)c4C3)nc2C(=O)O)cnn1CC12CC3CC(C1)CC(C(=O)NCCCCNc1cccc4c1C(=O)N(C1CCC(=O)NC1=O)C4=O)(C3)C2` (stereo not shown) has an IC50 of 0.0302 µM (MOLT-4; MTS; 48 h).
With `COc1cc(C2C3=C(COC3=O)N(CCO)c3cc4c(cc32)CCC4)cc(OC)c1OC` (stereo not shown) the IC50 was 0.037 µM (BT-549; ATP luminescence; 48 h).
With `Cc1ncsc1-c1ccc([C@H](C)NC(=O)[C@H]2C[C@H](O)CN2C(=O)[C@@H](NC(=O)CCCCCCCS(=O)(=O)NC(=O)c2nc(N3CCc4cccc(C(=O)Nc5nc6ccccc6s5)c4C3)ccc2-c2cnn(CC34CC5CC(CC(C5)C3)C4)c2C)C(C)(C)C)cc1` the IC50 was 0.931 µM (human Platelet; MTS; 48 h).
With `COc1cc2[nH]cc(C(=O)C(C#N)=Cc3cn(Cc4ccc(Cl)cc4)c4ccccc34)c2cc1OC` the IC50 was greater than 40 µM (MIA PaCa-2; MTT; 48 h).
With `Cc1ncsc1-c1ccc([C@H](C)NC(=O)[C@@H]2C[C@@H](O)CN2C(=O)[C@@H](NC(=O)CCCCCC(=O)N2CCN(CC[C@H](CSc3ccccc3)Nc3ccc(S(=O)(=O)NC(=O)c4ccc(N5CCN(CC6=C(c7ccc(Cl)cc7)CCC(C)(C)C6)CC5)cc4)cc3S(=O)(=O)C(F)(F)F)CC2)C(C)(C)C)cc1` the IC50 was 0.0771 µM (MOLT-4; MTS; 48 h).
`O=c1cc(OCc2cc(-c3ccc(Cl)cc3Cl)no2)c2ccccc2o1` gave an IC50 of greater than 100 µM (LN-229; MTS; 72 h).
For `COc1cc([C@@H]2c3cc4c(cc3[C@@H](O[C@@H]3O[C@@H]5CO[C@@H](C)O[C@H]5[C@H](O)[C@H]3O)[C@H]3COC(=O)[C@H]23)OCO4)cc(OC)c1O`, the IC50 was 0.5 µM (DU-145; MTT).
With `CCCOc1ccc2[nH]cc(C(=O)C(C#N)=Cc3cn(C)c4ccccc34)c2c1` the IC50 was 28.9 µM (MIA PaCa-2; MTT; 48 h).
For `CCNC(=O)c1nc(N2CCc3cccc(C(=O)Nc4nc5ccccc5s4)c3C2)ccc1-c1cnn(CC23CC4CC(CC(C4)C2)C3)c1C`, the IC50 was 0.481 µM (MOLT-4; MTS; 48 h).
For `FC(F)(F)c1cc(OCc2cc(-c3ccccn3)no2)c2ccccc2n1`, the IC50 was greater than 100 µM (LN-229; MTS; 72 h).
The IC50 of `Cc1ncsc1-c1ccc(CNC(=O)[C@@H]2C[C@@H](O)CN2C(=O)[C@@H](NC(=O)C2(F)CC2)C(C)(C)C)c(OCCOc2ccc(CN3CCN(c4cc(-c5ccccc5O)nnc4N)CC3)cc2)c1` is reported as 0.0161 µM (LNCaP; ATP luminescence; 7 days).
